Mdm2-MdmX inh – inhibitors of human Mdm2-MdmX association, primary screen, cell-based, luminescence, split luciferase, SaOS-2, uHTS; Protein Mdm4 (Homo sapiens) + E3 ubiquitin-protein ligase Mdm2 (Homo sapiens), …; SaOS-2 split-luciferase Mdm2/MdmX complementation; inhibition, % at 8 µM; 330,000 compounds, 3% hits; AID 485346, 2010;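 active means inhibition of at least 50% at 8 µM in the primary screen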
Target sequence (O15151 whole entry, looked up): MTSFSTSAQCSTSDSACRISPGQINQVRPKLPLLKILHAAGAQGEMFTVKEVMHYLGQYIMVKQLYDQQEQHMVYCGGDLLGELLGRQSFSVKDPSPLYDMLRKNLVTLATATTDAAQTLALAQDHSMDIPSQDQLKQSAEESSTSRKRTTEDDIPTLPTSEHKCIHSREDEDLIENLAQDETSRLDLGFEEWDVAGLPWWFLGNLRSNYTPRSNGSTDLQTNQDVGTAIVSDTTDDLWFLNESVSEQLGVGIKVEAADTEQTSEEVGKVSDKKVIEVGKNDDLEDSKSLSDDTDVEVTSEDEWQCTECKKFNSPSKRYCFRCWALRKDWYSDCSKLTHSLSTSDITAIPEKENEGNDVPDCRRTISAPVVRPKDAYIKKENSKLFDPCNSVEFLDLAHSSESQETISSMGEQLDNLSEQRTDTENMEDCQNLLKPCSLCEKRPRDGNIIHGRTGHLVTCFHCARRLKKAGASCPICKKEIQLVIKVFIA
Target sequence (Q00987 whole entry, looked up): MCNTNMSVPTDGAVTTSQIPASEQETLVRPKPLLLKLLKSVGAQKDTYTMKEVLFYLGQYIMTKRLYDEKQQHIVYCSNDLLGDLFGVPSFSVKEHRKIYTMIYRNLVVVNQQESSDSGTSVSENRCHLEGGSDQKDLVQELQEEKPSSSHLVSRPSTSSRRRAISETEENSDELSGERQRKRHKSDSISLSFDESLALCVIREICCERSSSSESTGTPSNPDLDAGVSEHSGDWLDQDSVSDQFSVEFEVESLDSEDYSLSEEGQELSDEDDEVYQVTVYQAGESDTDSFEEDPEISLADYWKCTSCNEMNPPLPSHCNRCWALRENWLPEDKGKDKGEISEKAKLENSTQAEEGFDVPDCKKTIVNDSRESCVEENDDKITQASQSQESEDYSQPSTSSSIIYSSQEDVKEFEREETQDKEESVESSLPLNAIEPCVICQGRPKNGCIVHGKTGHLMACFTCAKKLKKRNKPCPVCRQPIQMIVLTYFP
CSC inhib – cancer stem cell viability inhibitors, primary screen, luminescence; cancer stem cell-like cells viability; inhibition, % at 7.5 µM; 300,000 compounds, 1.1% hits; in the data active means inhibition above about 75%; inconclusive means no clear call, values can overlap the other calls; tested in HMLE shEcad cells
T cruzi repl – inhibitors of intracellular T. cruzi growth, primary screen, luminescence, NIH3T3 host cells; T. cruzi beta-gal in NIH3T3, 90 h; inhibition, % (no concentration beside the values); 300,000 compounds, 1.4% hits; AID 1885, 2009;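 active means mean inhibition across valid replicates above about 55%, limit read from the data; inconclusive means mean below that limit but half or more replicates reach it; inactive means mean below it, under half of replicates reach it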;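 further: signal also drops with host cell toxicity which is not excluded here; 0% = plate median of DMSO wells and 100% = zero luminescence signal; higher percent means less beta-gal luminescence so fewer parasites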
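System – NIH/3T3 host cells with β-galactosidase reporter T. cruzi · Doses – single 50 nL compound addition per well in DMSO · Reagent – 5000 T. cruzi trypomastigotes/well · Medium – Low-serum DMEM with 2% FBS · Timing – ≥90 h infection period, 3 h prior cell attachment · Evaluation – parasite load inhibition, % · Technique – GalScreen luminescence, 60 min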
aSyn 5UTR inh – MLPCN primary screen, SNCA 5' untranslated region | alpha-synuclein 5'UTR reporter, inhibitor activity | inhibition, % (tested at 7.5 µM) | 300,000 compounds, 0.82% hits; in the data active means inhibition above about 60%; inconclusive means no clear call, values can overlap the other calls;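 further: H4 neuroglioblastoma cells stably carrying SNCA 5'UTR luciferase fusion; 0% = DMSO wells and 100% = positive control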
SKKanGAS inh – S. pyogenes SKKanGAS growth inhibitors in kanamycin, primary screen, streptokinase expression inhibitor project, SKKanGAS strain, BacTiter-Glo luminescence; inhibition, % at 7.5 µM; 6 h; 300,000 compounds, 1.3% hits; AID 1662, 2009;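 active means mean replicate score, as percent of positive control median, at least 50; inconclusive means mean below 50 but one replicate at or above 50; inactive means mean and every replicate below 50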;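 further: strain carries kanamycin resistance gene driven by streptokinase promoter and grows in 40 µg/ml kanamycin; loss of luminescence reflects streptokinase promoter inhibition or plain growth inhibition; 0% = median of DMSO wells and 100% = positive control at its reference dose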
Starred values were filed as active, the others as inactive. This is a sample that favours compounds with a hit; in the whole collection about 5.4% have one here.

For COc1cc(NC(=O)c2cc(S(=O)(=O)N3CCCCC3)ccc2N2CCOCC2)cc(OC)c1 the results were Mdm2-MdmX inh 13, CSC inhib -11, T cruzi repl inconclusive, aSyn 5UTR inh 5 and SKKanGAS inh -3.
Screening CCOC(=O)C(C(=O)OCC)C(Nc1ccc(Br)cc1)c1ccccc1 (centres undefined) returned Mdm2-MdmX inh -8, CSC inhib 75*, T cruzi repl -40, aSyn 5UTR inh -41 and SKKanGAS inh -3.
For Cn1c(=O)n(CCO)c(=O)c2c1nc(Br)n2Cc1ccccc1 the results were Mdm2-MdmX inh -19, CSC inhib -9, T cruzi repl 0, aSyn 5UTR inh 23 and SKKanGAS inh 2.
For O=C(NC(=S)Nc1ccc(-c2nc3ncccc3o2)cc1)c1ccccc1F the results were Mdm2-MdmX inh -12, CSC inhib 11, T cruzi repl 10, aSyn 5UTR inh -34 and SKKanGAS inh 52*.
Screening C/C(=N/NC(N)=S)c1ccc(Br)s1 returned Mdm2-MdmX inh 2, CSC inhib -8, T cruzi repl 61*, aSyn 5UTR inh -47 and SKKanGAS inh -6.
For CCOC(=O)C1CCN(C(=O)c2ccc(C)o2)CC1 the results were Mdm2-MdmX inh -9 and CSC inhib -12.
CCOC(=O)c1c(NC(=O)N/N=C/c2ccccc2OCC)sc(C(C)=O)c1C was read as T cruzi repl 68*, aSyn 5UTR inh 24 and SKKanGAS inh 1.
For CC(C)(C)c1ccc(-c2noc(CCC(=O)NCc3ccco3)n2)cc1 the results were Mdm2-MdmX inh -153, CSC inhib 5, T cruzi repl -11, aSyn 5UTR inh 77* and SKKanGAS inh 2.
Screening O=C(COC(=O)c1ccccc1SCC(=O)N1CCCC1)NCc1ccccc1 returned Mdm2-MdmX inh 6, CSC inhib -4, T cruzi repl -2, aSyn 5UTR inh -4 and SKKanGAS inh 4.
For COc1ccccc1NS(=O)(=O)c1cccc(NC(=O)CCNC(=O)c2ccccc2OC)c1 the results were Mdm2-MdmX inh -35.
Screening CCCCN(CC)CCCNC(=O)C1CCN(c2ncnc3c2sc2cccc(F)c23)CC1 returned Mdm2-MdmX inh 27, CSC inhib 11, T cruzi repl 70*, aSyn 5UTR inh -38 and SKKanGAS inh -4.
`COc1ccc(NC(=S)Nc2nc(CC(=O)Nc3ccccc3OC)cs2)cc1` gave Mdm2-MdmX inh 31, CSC inhib 0, T cruzi repl -13, aSyn 5UTR inh -22 and SKKanGAS inh 58*.
CCn1c2ccccc2c2cc(NC(=O)Cc3ccc(S(=O)(=O)N4CCOCC4)s3)ccc21 was read as Mdm2-MdmX inh -17, CSC inhib 58, T cruzi repl 69*, aSyn 5UTR inh -22 and SKKanGAS inh 11.
For CN(C)c1nc(N(C)C)n(Cc2c(Cl)cccc2Cl)n1 the results were Mdm2-MdmX inh 2, CSC inhib -7, T cruzi repl -12, aSyn 5UTR inh -5 and SKKanGAS inh -4.
Screening CCOc1ccc(CN2CCN(Cc3cc4c(cc3Cl)OCO4)CC2CCO)cc1 (centres undefined) returned Mdm2-MdmX inh 5, CSC inhib 41, T cruzi repl 31, aSyn 5UTR inh 24 and SKKanGAS inh -4.
CCCCc1ccc(NC(=O)CSc2nc(=O)n3cc(C)ccc3n2)cc1 was read as Mdm2-MdmX inh 22, CSC inhib 15, T cruzi repl -8, aSyn 5UTR inh 22 and SKKanGAS inh 3.
`Cc1nnc(SCC2=C(C(=O)O)N3C(=O)C(NC(=O)C(C)n4nc(C(F)(F)F)cc4C)C3SC2)s1` (centres undefined) gave Mdm2-MdmX inh 7, CSC inhib -8, T cruzi repl -5, aSyn 5UTR inh 19 and SKKanGAS inh 103*.
`O=C(N[C@H](CO)[C@H](O)c1ccc([N+](=O)[O-])cc1)C(Cl)Cl` gave Mdm2-MdmX inh 29, CSC inhib -1, T cruzi repl 7, aSyn 5UTR inh -6 and SKKanGAS inh 101*.
`Cc1nc(-c2ccccn2)nc(N(C)c2ccccc2)c1Cl` gave Mdm2-MdmX inh 26, T cruzi repl 59*, aSyn 5UTR inh -36 and SKKanGAS inh 93*.
Screening CCOc1ccc(S(=O)(=O)N2CCCC(C(=O)NCc3cccnc3)C2)cc1 (centres undefined) returned Mdm2-MdmX inh -10, CSC inhib -6, T cruzi repl -8, aSyn 5UTR inh -4 and SKKanGAS inh 16.
Screening O=C(/C=C/c1ccc([N+](=O)[O-])s1)N1CCCC1 returned Mdm2-MdmX inh 16, CSC inhib 14, T cruzi repl 69*, aSyn 5UTR inh -102 and SKKanGAS inh 25.
`Cc1ccc(/C=C/C2=Cc3c(sc(NC(=O)CSc4n[nH]c(N)n4)c3C#N)C(C)(C)C2)o1` gave Mdm2-MdmX inh 32, CSC inhib -3, T cruzi repl -2, aSyn 5UTR inh -9 and SKKanGAS inh 55*.
Screening CCOC(=O)C1(Cc2ccccc2C(F)(F)F)CCN(Cc2ccon2)CC1 returned Mdm2-MdmX inh 14, CSC inhib 4, T cruzi repl 13, aSyn 5UTR inh 31 and SKKanGAS inh -2.
Cc1c(SCCO)c(=O)[nH]c2cc3c(cc12)OCO3 was read as Mdm2-MdmX inh -20, CSC inhib -15, T cruzi repl -12, aSyn 5UTR inh 21 and SKKanGAS inh -3.
`COc1ccc(C2=NOC(CNC(N)=S)C2)cc1` (centres undefined) gave Mdm2-MdmX inh -61, CSC inhib -3, T cruzi repl -8, aSyn 5UTR inh -9 and SKKanGAS inh 51*.
Cc1c(Cl)c([N+](=O)[O-])nn1CCCC(=O)N(Cc1ccccc1)Cc1ccccc1 was read as Mdm2-MdmX inh -1, CSC inhib 0, T cruzi repl 64*, aSyn 5UTR inh 6 and SKKanGAS inh 4.
`CCCCn1c(SCC(=O)c2c(N)n(C3CC3)c(=O)[nH]c2=O)nc2cc(S(N)(=O)=O)ccc21` gave Mdm2-MdmX inh 2.
Cn1cc(/C=N/n2cnc3scc(-c4ccccc4)c3c2=O)c2ccccc21 was read as Mdm2-MdmX inh 43, CSC inhib 45, T cruzi repl -18, aSyn 5UTR inh 66* and SKKanGAS inh 2.
`O=C(C1CC(=O)N(C2CCCCC2)C1)N1CCN(c2cccc(C(F)(F)F)c2)CC1` (centres undefined) gave Mdm2-MdmX inh 7, CSC inhib -6, T cruzi repl -3, aSyn 5UTR inh 14 and SKKanGAS inh -8.
Screening CCN(CC(=O)Nc1c(F)cccc1F)C(=O)c1ccc(C)c(S(=O)(=O)N2CCCCC2)c1 returned Mdm2-MdmX inh 7, CSC inhib -8, T cruzi repl 0, aSyn 5UTR inh 2 and SKKanGAS inh -1.
For S=C(NNc1nc(Nc2ccccc2)nc(N2CCCCC2)n1)NC1CCCCC1 the results were Mdm2-MdmX inh 6, CSC inhib -10, T cruzi repl 8, aSyn 5UTR inh -14 and SKKanGAS inh 60*.
